According to ChEMBL document CHEMBL2040844, “Anthranilic acid-based diamides derivatives incorporating aryl-isoxazoline pharmacophore as potential anticancer agents: design, synthesis and biological evaluation” (Eur J Med Chem, 2012):

Key:
[1] = system: NCI-H460; experiment: Growth inhibition of human NCI-H460 cells at 40 ug/ml after 72 hrs by MTT assay; assay type: functional; details: NCI-H460, 72 h, read-out: GI
Summary of the method: (§1)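 Single-concentration screen at 40 µg/mL, reported as % cell growth inhibition. Cells were seeded at 2 × 10⁴ per well, grown to subconfluence, then treated for 72 h at 37 °C in humidified 5% CO₂. MTT was added for 4 h, formazan was dissolved in DMSO, and absorbance was read at 570 nm. Triplicate wells, three independent experiments; 5-FU served as positive control.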

[2] = system: MCF7; experiment: Growth inhibition of human MCF7 cells at 40 ug/ml after 72 hrs by MTT assay; assay type: functional; details: MCF7, 72 h, read-out: GI; summary of the method: as §1
[3] = system: HepG2; experiment: Growth inhibition of human HepG2 cells at 40 ug/ml after 72 hrs by MTT assay; assay type: functional; details: HepG2, 72 h, read-out: GI; summary of the method: as §1
[4] = system: BGC-823; experiment: Growth inhibition of human BGC823 cells at 40 ug/ml after 72 hrs by MTT assay; assay type: functional; details: BGC-823, 72 h, read-out: GI; summary of the method: as §1
[5] = system: SGC-7901; experiment: Growth inhibition of human SGC7901 cells at 40 ug/ml after 72 hrs by MTT assay; assay type: functional; details: SGC-7901, 72 h, read-out: GI; summary of the method: as §1
[6] = system: HepG2; experiment: Cytotoxicity against human HepG2 cells after 72 hrs by MTT assay; assay type: functional, cell-based; details: HepG2, 72 h
Summary of the method: (§2)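 MTT assay. Cells were seeded at 2 × 10⁴ per well, grown to subconfluence, then exposed to serial dilutions of compound in test medium for 72 h at 37 °C in humidified 5% CO₂. MTT was added for 4 h, formazan was dissolved in DMSO, and absorbance was read at 570 nm. IC50 values were derived from dose-response. Triplicate wells, three independent experiments; 5-FU served as positive control.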

[7] = system: MCF7; experiment: Cytotoxicity against human MCF7 cells after 72 hrs by MTT assay; assay type: functional, cell-based; details: MCF7, 72 h; summary of the method: as §2
[8] = system: BGC-823; experiment: Cytotoxicity against human BGC823 cells after 72 hrs by MTT assay; assay type: functional, cell-based; details: BGC-823, 72 h; summary of the method: as §2
[9] = system: SGC-7901; experiment: Cytotoxicity against human SGC7901 cells after 72 hrs by MTT assay; assay type: functional, cell-based; details: SGC-7901, 72 h; summary of the method: as §2
[10] = system: NCI-H460; experiment: Cytotoxicity against human NCI-H460 cells after 72 hrs by MTT assay; assay type: functional, cell-based; details: NCI-H460, 72 h; summary of the method: as §2

Row | Compound | inhibition of growth at 40 µg/mL [1] [%] | inhibition of growth at 40 µg/mL [2] [%] | inhibition of growth at 40 µg/mL [3] [%] | inhibition of growth at 40 µg/mL [4] [%] | inhibition of growth at 40 µg/mL [5] [%] | IC50 [6] [µM] | IC50 [7] [µM] | IC50 [8] [µM] | IC50 [9] [µM] | IC50 [10] [µM]
1 | CCN(CC)C(=O)c1cc(Cl)cc(C)c1NC(=O)C1CC(c2cc(OC)c(OC)c(OC)c2)=NO1 (stereo not given) | 0 | 23.5 | 28.6 | 27.8 | 28.3 | – | – | – | – | –
2 | COc1cc(C2=NOC(c3nc4c(C)cc(Cl)cc4c(=O)o3)C2)cc(OC)c1OC (stereo not given) | 0 | 12.4 | 16.5 | 0 | 0 | > 100 | > 100 | > 100 | > 100 | > 100
3 | CCCNC(=O)c1cc(Cl)cc(C)c1NC(=O)C1CC(c2ccc(Cl)cc2)=NO1 (stereo not given) | 13.6 | 22.2 | 16.7 | 24.5 | 14.7 | – | – | – | – | –
4 | CCCNC(=O)c1cc(Cl)cc(C)c1NC(=O)C1CC(c2cc(OC)c(OC)c(OC)c2)=NO1 (stereo not given) | 9.5 | 29.1 | 21.1 | 28 | 15.4 | > 100 | > 100 | > 100 | > 100 | > 100
5 | CNC(=O)c1ccccc1NC(=O)C1CC(c2ccc(Cl)cc2)=NO1 (stereo not given) | 5.7 | 16.5 | 50.6 | 13.3 | 7.8 | – | – | – | – | –
6 | Cc1cc(Cl)cc(C(=O)NC(C)C)c1NC(=O)C1CC(c2ccc(F)cc2)=NO1 (stereo not given) | 0 | 4.8 | 13.6 | 0 | 17.2 | – | – | – | – | –
7 | Cc1cc(Cl)cc2c(=O)oc(C3CC(c4ccc(F)cc4)=NO3)nc12 (stereo not given) | 64.6 | 54.7 | 38.9 | 72.1 | 42.7 | 53.4 | 51.9 | 34.9 | 53.4 | 35.8
8 | COc1cc(C2=NOC(C(=O)Nc3c(C)cc(Cl)cc3C(=O)NC(C)C)C2)cc(OC)c1OC (stereo not given) | 0.5 | 9.1 | 12.9 | 11.7 | 0 | – | – | – | – | –
9 | CNC(=O)c1ccccc1NC(=O)C1CC(c2ccc(F)cc2)=NO1 (stereo not given) | 0 | 0 | 9.1 | 21.4 | 0 | – | – | – | – | –
10 | CC(C)NC(=O)c1ccccc1NC(=O)C1CC(c2ccc(F)cc2)=NO1 (stereo not given) | 0 | 0 | 0 | 21.5 | 10.3 | – | – | – | – | –
11 | CCN(CC)C(=O)c1cc(Cl)cc(C)c1NC(=O)C1CC(c2ccc(F)cc2)=NO1 (stereo not given) | 10 | 14.4 | 18.2 | 36.4 | 15.8 | > 100 | > 100 | > 100 | > 100 | > 100
12 | COc1cc(C2=NOC(C(=O)Nc3ccccc3C(=O)NC(C)C)C2)cc(OC)c1OC (stereo not given) | 0 | 0 | 11.7 | 0 | 0 | – | – | – | – | –
13 | Cc1cc(Cl)cc(C(=O)NC2CCCCC2)c1NC(=O)C1CC(c2ccc(F)cc2)=NO1 (stereo not given) | 33.3 | 24.8 | 10 | 34.3 | 15.6 | – | – | – | – | –
